Legend:
[1] = Apparent permeability across apical to basolateral side in MDCK cells at 10 uM by LC-MS/MS analysis; format: ADME, cell-based, Canis lupus familiaris; details: dog
Procedure, shortened: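 Apparent permeability, Papp A-B, measured across MDCK cell monolayers. Mean of at least two runs.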

[2] = Tmax in NCR nude mouse at 5 mg/kg, po; format: ADME, organism-based; parameters: dose 5 mg/kg, route oral; details: in vivo
Procedure, shortened: (§1)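 Female NCR nude mice given a single 5 mg/kg IV or oral dose as a solution in 35:10:15:40 PEG400:EtOH:PG:H2O. Plasma concentration-time profiles were used to derive Cmax, Tmax, Vss, CL, half-life and bioavailability.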

[3] = Oral bioavailability in NCR nude mouse at 5 mg/kg; format: ADME, organism-based; details: in vivo; procedure, shortened: as §1
[4] = Cmax in NCR nude mouse at 5 mg/kg, po; format: ADME, organism-based; parameters: dose 5 mg/kg, route oral; details: in vivo; procedure, shortened: as §1
[5] = Volume of distribution at steady state in NCR nude mouse at 5 mg/kg, iv; format: ADME, organism-based; parameters: dose 5 mg/kg, route intravenous; details: in vivo, read-out: Vdss; procedure, shortened: as §1

Structure (SMILES) | Papp A→B at 10 µM [1] [nm/s] | further results
O=C(NCc1ccc(S(=O)(=O)C2CCN(C3COC3)CC2)cc1)N1Cc2ccncc2C1 | 1 | 
O=C(NCc1ccc(S(=O)(=O)c2ccccc2)cc1)N1Cc2ccncc2C1 | 83 | 
O=C(NCc1ccc(S(=O)(=O)C2CCN(C3CCOCC3)CC2)cc1)N1Cc2ccncc2C1 | 1 | 
Nc1ccc(S(=O)(=O)c2ccc(CNC(=O)N3Cc4ccncc4C3)cc2)cn1 | 5 | 
CC(C)n1cc(S(=O)(=O)c2ccc(CNC(=O)N3Cc4ccncc4C3)cc2)cn1 | 41 | 
Cc1ccc(S(=O)(=O)c2ccc(CNC(=O)N3Cc4ccncc4C3)cc2)cn1 | 25 | Tmax [2]: 15 min; bioavailability [3]: 20.3%; Cmax [4]: 0.33 µM; Vd [5]: 2.04 L/kg
